Data reported in ChEMBL document CHEMBL5038602, “Potent Lys Patch-Containing Stapled Peptides Targeting PCSK9” (J Med Chem, 2021).
Active and inactive are the calls of the source. The rule behind the calls is not given here. Positions of bridges follow the written chain, without caps; N, C: chain ends. Non-standard residues stand in square brackets, D forms with d. Residues, ends and D or L forms follow the SMILES beside them. ξ: configuration not given here. S5 = C=CCCC[C@](C)(N)C(=O)O; Orn = NCCC[C@H](N)C(=O)O; ξK = NCCCCC(N)C(=O)O; ξA = CC(N)C(=O)O

Assays:
[1] = target: T1, Proprotein convertase subtilisin/kexin type 9 (Homo sapiens, UniProt Q8NBP7); assay: Binding affinity to human PCSK9 by surface plasmon resonance
T1 sequence (Q8NBP7 31-152 limits assumed): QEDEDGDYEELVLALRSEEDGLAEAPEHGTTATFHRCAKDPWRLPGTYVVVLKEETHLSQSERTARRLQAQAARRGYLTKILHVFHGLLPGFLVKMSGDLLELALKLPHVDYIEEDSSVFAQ
T1 sequence (Q8NBP7 153-692 limits assumed): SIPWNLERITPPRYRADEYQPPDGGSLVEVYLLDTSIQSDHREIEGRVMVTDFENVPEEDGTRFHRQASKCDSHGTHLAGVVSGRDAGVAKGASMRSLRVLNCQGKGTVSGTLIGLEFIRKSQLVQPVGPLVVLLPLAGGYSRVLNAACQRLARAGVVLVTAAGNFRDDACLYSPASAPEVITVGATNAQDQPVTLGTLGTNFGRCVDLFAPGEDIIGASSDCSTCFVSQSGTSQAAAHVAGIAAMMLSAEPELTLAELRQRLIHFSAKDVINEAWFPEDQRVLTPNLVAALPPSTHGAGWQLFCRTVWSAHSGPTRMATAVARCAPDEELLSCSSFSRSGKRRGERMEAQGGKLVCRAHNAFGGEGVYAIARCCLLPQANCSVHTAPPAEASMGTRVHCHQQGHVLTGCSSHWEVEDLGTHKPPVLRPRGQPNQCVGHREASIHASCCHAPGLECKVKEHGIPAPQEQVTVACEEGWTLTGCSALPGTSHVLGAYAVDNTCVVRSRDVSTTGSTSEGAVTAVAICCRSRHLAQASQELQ
Method in brief: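 Recombinant human His-tagged PCSK9 (Gln31–Gln692, HEK293-expressed) at 14 µg/mL amine-coupled onto Ni-NTA chip, ~1000–4000 RU. Buffer 25 mM Tris-HCl, 5 mM CaCl2, 100 mM NaCl, 0.01% P20, pH 7.5, 5% DMSO in running buffer. 25°C. Double-referenced sensorgrams; KD from steady-state equilibrium responses fit to a 4-parameter model, or kinetics fit 1:1.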

[2] = Reversal of LDL uptake in human HepG2 cells at 10 uM for 2 hrs preincubation with PCSK9 followed by LDL addition and measured after 4 hrs by fluorimetry method relative to control; type: functional; conditions: time 6 hrs
Method in brief: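 HepG2 cells seeded 40000/well, serum-starved 24 h in DMEM with 5% LPDS. Human His-PCSK9 (20–50 nM) preincubated 30–60 min at room temperature ± compounds (10 µM to 0.0001 µM, 0.1% DMSO). Cells then exposed 2 h at 37°C. LDL-BODIPY added to 10 µg/mL final for 4 h. Fluorescence read at ex 480/em 520 nm. Expressed as % maximal LDL-BODIPY incorporation; EC50 by non-linear fit.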

[3] = Effect on mast cell degranulation in human LAD2 cells assessed as CCL3 release measured after 2 hrs by Luminex bead based assay; type: functional
Method in brief: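 LAD2 human mast cells in StemPro 34 medium, 0.2×10^6 cells/well. Supernatant CCL3 quantified by Luminex magnetic bead kit.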

HepG2 = assay: Cytotoxicity against human HepG2 cells assessed as reduction in cell viability at 0.4 to 10 uM for 48 hrs by SRB assay; type: toxicity, cell-based; conditions: hepg2, 48 h, dose 0.4-10 µM
Method in brief: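 HepG2 cells seeded 2000/well 24 h before treatment. Compounds at 0.4, 1.1, 3.3 and 10 µM in DMEM, 48 h at 37°C. SRB staining 30 min at 37°C, dye dissolved in 10 mM Tris base, absorbance at 560 nm. Triplicate wells averaged and normalized to untreated cells.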

[4] = target: T1, Proprotein convertase subtilisin/kexin type 9; assay: Binding affinity to human PCSK9

Row | Compound | Kd [1] [nM] | Activity (HepG2) | further results
1 | CC(=O)N[C@H](C(=O)N[C@H](C(=O)N[C@@H](Cc1ccccc1)C(=O)N[C@H](C(=O)N[C@@H](CO)C(=O)N[C@@H](Cc1c[nH]c2ccccc12)C(=O)N[C@H]1CCCCNC(=O)C[C@@H](C(=O)N[C@@H](Cc2c[nH]c3ccccc23)C(=O)N[C@H](C(N)=O)C(C)C)NC(=O)[C@H](CC(C)C)NC(=O)[C@H](Cc2ccc(O)cc2)NC(=O)[C@H](CCC(=O)O)NC1=O)[C@@H](C)O)C(C)C)[C@@H](C)O (Ac-TVFTSWKEYLDWV-NH2; lactam 7-11) | 3900 | Non-Toxic | Activity [2]: 52%; EC50 ([3]; Homo sapiens, LAD2, 2 h): > 5000 nM; Emax ([3]; time 2 hrs): 716.6 pg/mL
2 | CC(=O)N[C@@H](Cc1cnc[nH]1)C(=O)N[C@H](C(=O)N[C@@H](Cc1ccccc1)C(=O)N[C@@H](CCCN)C(=O)N[C@@H](CO)C(=O)N[C@@H](Cc1c[nH]c2ccccc12)C(=O)N[C@@H](CCC(=O)O)C(=O)N[C@@H](CCC(=O)O)C(=O)N[C@@H](Cc1ccc(O)cc1)C(=O)N[C@@H](CC(C)C)C(=O)N[C@@H](CC(=O)O)C(=O)N[C@@H](Cc1c[nH]c2ccccc12)C(=O)N[C@H](C(N)=O)C(C)C)C(C)C (Ac-HVF[Orn]SWEEYLDWV-NH2) | 1100 | Non-Toxic | –
3 | CC(=O)N[C@H](C(=O)N[C@H](C(=O)N[C@@H](Cc1ccccc1)C(=O)N[C@H](C(=O)N[C@@H](CO)C(=O)N[C@@H](Cc1c[nH]c2ccccc12)C(=O)N[C@@]1(C)CCC/C=C\CCC[C@@](C)(C(=O)N[C@@H](Cc2c[nH]c3ccccc23)C(=O)N[C@H](C(N)=O)C(C)C)NC(=O)[C@H](CC(C)C)NC(=O)[C@H](Cc2ccc(O)cc2)NC(=O)[C@H](CCC(=O)O)NC1=O)[C@@H](C)O)C(C)C)[C@@H](C)O (Ac-TVFTSW[S5]EYL[S5]WV-NH2; staple (Z) 7-11) | 6500 | Non-Toxic | Activity [2]: 42.7%
4 | Ac-HVFNSWEEYLDWV-NH2 | 3900 | Non-Toxic | Activity [2]: 62.4%
5 | CC(=O)N[C@@H](Cc1cnc[nH]1)C(=O)N[C@H](C(=O)N[C@@H](Cc1ccccc1)C(=O)N[C@@H](CC(N)=O)C(=O)N[C@@H](CO)C(=O)N[C@@H](Cc1c[nH]c2ccccc12)C(=O)N[C@@H](CCC(=O)O)C(=O)N[C@@H](CCC(=O)O)C(=O)N[C@@H](Cc1ccc(O)cc1)C(=O)N[C@@H](CC(C)C)C(=O)N[C@@H](CC(=O)O)C(=O)N[C@@H](Cc1c[nH]c2ccccc12)C(=O)N[C@H](C(=O)NC(CCCCN)C(=O)NC(CCCCN)C(=O)NC(CCCCN)C(N)=O)C(C)C)C(C)C (some centres not stated) (Ac-HVFNSWEEYLDWV[ξK][ξK][ξK]-NH2) | 1100 | Non-Toxic | –
6 | CC(=O)N[C@@H](Cc1cnc[nH]1)C(=O)N[C@H](C(=O)N[C@@H](Cc1ccccc1)C(=O)N[C@@H](CC(N)=O)C(=O)N[C@@H](CO)C(=O)N[C@@H](Cc1c[nH]c2ccccc12)C(=O)N[C@H]1CCCCNC(=O)C[C@@H](C(=O)N[C@@H](Cc2c[nH]c3ccccc23)C(=O)N[C@H](C(=O)NC(CCCCN)C(=O)NC(CCCCN)C(=O)NC(CCCCN)C(N)=O)C(C)C)NC(=O)[C@H](CC(C)C)NC(=O)[C@H](Cc2ccc(O)cc2)NC(=O)[C@H](CCC(=O)O)NC1=O)C(C)C (some centres not stated) (Ac-HVFNSWKEYLDWV[ξK][ξK][ξK]-NH2; lactam 7-11) | 757 | Non-Toxic | –
7 | CC(=O)N[C@H](C(=O)N[C@H](C(=O)N[C@@H](Cc1ccccc1)C(=O)N[C@H](C(=O)N[C@@H](CO)C(=O)N[C@@H](Cc1c[nH]c2ccccc12)C(=O)N[C@H]1CCCCNC(=O)C[C@@H](C(=O)N[C@@H](Cc2c[nH]c3ccccc23)C(=O)N[C@H](C(=O)N[C@@H](CCCCN)C(=O)N[C@@H](CCCCN)C(=O)N[C@@H](CCCCN)C(=O)N[C@@H](CCCCN)C(=O)N[C@@H](CCCCN)C(=O)N[C@@H](CCCCN)C(N)=O)C(C)C)NC(=O)[C@H](CC(C)C)NC(=O)[C@H](Cc2ccc(O)cc2)NC(=O)[C@H](CCC(=O)O)NC1=O)[C@@H](C)O)C(C)C)[C@@H](C)O (Ac-TVFTSWKEYLDWVKKKKKK-NH2; lactam 7-11) | 25 | Non-Toxic | –
8 | Ac-TVFTSWEEALDWV-NH2 | – | Non-Toxic | –
9 | CC(=O)N[C@@H](Cc1cnc[nH]1)C(=O)N[C@H](C(=O)N[C@@H](Cc1ccccc1)C(=O)N[C@@H](CCCNC(=N)N)C(=O)N[C@@H](CO)C(=O)N[C@@H](Cc1c[nH]c2ccccc12)C(=O)N[C@@]1(C)CCC/C=C\CCC[C@@](C)(C(=O)N[C@@H](Cc2c[nH]c3ccccc23)C(=O)N[C@H](C(=O)N[C@@H](CCCCN)C(=O)N[C@@H](CCCCN)C(=O)N[C@@H](CCCCN)C(=O)N[C@@H](CCCCN)C(=O)N[C@@H](CCCCN)C(=O)N[C@@H](CCCCN)C(N)=O)C(C)C)NC(=O)[C@H](CC(C)C)NC(=O)[C@H](Cc2ccc(O)cc2)NC(=O)[C@H](CCC(=O)O)NC1=O)C(C)C (Ac-HVFRSW[S5]EYL[S5]WVKKKKKK-NH2; staple (Z) 7-11) | 7 | Non-Toxic | –
10 | Ac-TVFTSWAEYLDWV-NH2 | 7000 | Non-Toxic | –
11 | CC(=O)N[C@H](C(=O)N[C@H](C(=O)N[C@@H](Cc1ccccc1)C(=O)N[C@H](C(=O)N[C@@H](CO)C(=O)N[C@@H](Cc1c[nH]c2ccccc12)C(=O)N[C@@H](CCC(=O)O)C(=O)N[C@@H](CCC(=O)O)C(=O)N[C@@H](Cc1ccc(O)cc1)C(=O)N[C@@H](CC(C)C)C(=O)NC(C)C(=O)N[C@@H](Cc1c[nH]c2ccccc12)C(=O)N[C@H](C(=O)N[C@@H](CCCCN)C(=O)N[C@@H](CCCCN)C(=O)N[C@@H](CCCCN)C(=O)N[C@@H](CCCCN)C(=O)N[C@@H](CCCCN)C(=O)N[C@@H](CCCCN)C(N)=O)C(C)C)[C@@H](C)O)C(C)C)[C@@H](C)O (some centres not stated) (Ac-TVFTSWEEYL[ξA]WVKKKKKK-NH2) | 72.5 | – | –
12 | Ac-HVCNSWEEYLDWV-NH2 | – | Non-Toxic | Activity [1]: inactive
13 | CC(=O)N[C@@H](Cc1cnc[nH]1)C(=O)N[C@H](C(=O)N[C@@H](Cc1ccccc1)C(=O)N[C@@H](CC(N)=O)C(=O)N[C@@H](CO)C(=O)N[C@@H](Cc1c[nH]c2ccccc12)C(=O)N[C@H]1CCCCNC(=O)C[C@@H](C(=O)N[C@@H](Cc2c[nH]c3ccccc23)C(=O)N[C@H](C(N)=O)C(C)C)NC(=O)[C@H](CC(C)C)NC(=O)[C@H](Cc2ccc(O)cc2)NC(=O)[C@H](CCC(=O)O)NC1=O)C(C)C (Ac-HVFNSWKEYLDWV-NH2; lactam 7-11) | 5300 | Non-Toxic | –
14 | Ac-HVFKSWEEYLDWV-NH2 | 1200 | Non-Toxic | –
15 | Ac-TVATSWEEYLDWV-NH2 | – | – | Activity [1]: inactive
16 | Ac-TVFTSWEEYLAWV-NH2 | 8600 | – | –
17 | Ac-TVFTSWEEYLDWVKKKKKK-NH2 | 424 | Non-Toxic | Kd [4]: 424 nM
18 | Ac-HVFRSWEEYLDWV-NH2 | 865 | Non-Toxic | –
19 | CC(=O)N[C@H](C(=O)N[C@H](C(=O)N[C@@H](Cc1ccccc1)C(=O)N[C@H](C(=O)N[C@@H](CO)C(=O)N[C@@H](Cc1c[nH]c2ccccc12)C(=O)N[C@H]1CCCCNC(=O)C[C@@H](C(=O)N[C@@H](Cc2c[nH]c3ccccc23)C(=O)N[C@H](C(=O)N[C@@H](CCCCN)C(=O)N[C@@H](CCCCN)C(=O)N[C@@H](C)C(=O)N[C@@H](CCCCN)C(=O)N[C@@H](CCCCN)C(=O)N[C@H](CCCCN)C(N)=O)C(C)C)NC(=O)[C@H](CC(C)C)NC(=O)[C@H](Cc2ccc(O)cc2)NC(=O)[C@H](CCC(=O)O)NC1=O)[C@@H](C)O)C(C)C)[C@@H](C)O | 133 | – | –
20 | CC(=O)N[C@H](C(=O)N[C@H](C(=O)N[C@@H](Cc1ccccc1)C(=O)N[C@H](C(=O)N[C@@H](CO)C(=O)N[C@@H](Cc1c[nH]c2ccccc12)C(=O)N[C@H]1CCCCNC(=O)C[C@@H](C(=O)N[C@@H](Cc2c[nH]c3ccccc23)C(=O)N[C@H](C(=O)N[C@@H](CCCCN)C(=O)N[C@@H](CCCCN)C(=O)N[C@@H](CCCCN)C(N)=O)C(C)C)NC(=O)[C@H](CC(C)C)NC(=O)[C@H](Cc2ccc(O)cc2)NC(=O)[C@H](CCC(=O)O)NC1=O)[C@@H](C)O)C(C)C)[C@@H](C)O (Ac-TVFTSWKEYLDWVKKK-NH2; lactam 7-11) | 1000 | Non-Toxic | –
21 | CC(=O)N[C@@H](Cc1cnc[nH]1)C(=O)N[C@H](C(=O)N[C@@H](Cc1ccccc1)C(=O)N[C@@H](CC(N)=O)C(=O)N[C@@H](CO)C(=O)N[C@@H](Cc1c[nH]c2ccccc12)C(=O)N[C@H]1CCCCNC(=O)C[C@@H](C(=O)N[C@@H](Cc2c[nH]c3ccccc23)C(=O)N[C@H](C(=O)N[C@@H](CCCCN)C(=O)N[C@@H](CCCCN)C(=O)N[C@@H](CCCCN)C(=O)N[C@@H](CCCCN)C(=O)N[C@@H](CCCCN)C(=O)N[C@@H](CCCCN)C(N)=O)C(C)C)NC(=O)[C@H](CC(C)C)NC(=O)[C@H](Cc2ccc(O)cc2)NC(=O)[C@H](CCC(=O)O)NC1=O)C(C)C (Ac-HVFNSWKEYLDWVKKKKKK-NH2; lactam 7-11) | 19 | Non-Toxic | –
22 | Ac-TVFTSWEEYLDWVKKK-NH2 | 1600 | Non-Toxic | Activity [2]: 72.3%; Kd [4]: 1600 nM
